Converted amounts (≈) assume the structure as drawn. The source made the active and inactive calls. No cut-off for these calls is given here.
How the values were obtained:
Salmonella typhimurium = experiment: Antibacterial activity against Salmonella Typhimurium ATCC 14028 at < 100 ug/mL by agar dilution method; assay type: functional, organism-based; settings: Salmonella enterica subsp. enterica serovar Typhimurium
Procedure, shortened: (§1)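 Agar dilution on 1 mL Mueller-Hinton agar slants. Compounds were serially two-fold diluted in DMSO (final DMSO ≤2%) to give 10–100 µg/mL in the medium. Bacteria were grown on MHA at 35 °C for 24 h, suspended in 0.86% saline at 1.5 × 10^8 cell/mL (0.5 McFarland), and 1 µL was added per slant. Slants were incubated at 35 °C. Drug-free blank included; each assay run three times; MIC recorded.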

Proteus mirabilis = experiment: Antibacterial activity against Proteus mirabilis ATCC 25933 at < 100 ug/mL by agar dilution method; assay type: functional, organism-based; procedure, shortened: as §1
[1] = test system: Staphylococcus saprophyticus; experiment: Antibacterial activity against Staphylococcus saprophyticus ATCC 35552 at < 100 ug/mL by agar dilution method; assay type: functional, organism-based; procedure, shortened: as §1
Streptococcus agalactiae = experiment: Antibacterial activity against Streptococcus agalactiae ATCC 13813 at < 100 ug/mL by agar dilution method; assay type: functional; procedure, shortened: as §1
Pseudomonas aeruginosa = experiment: Antibacterial activity against Pseudomonas aeruginosa ATCC 27853 at < 100 ug/mL by agar dilution method; assay type: functional, organism-based; procedure, shortened: as §1
Staphylococcus aureus [2] = experiment: Antibacterial activity against Staphylococcus aureus ATCC 6538P at < 100 ug/mL by agar dilution method; assay type: functional, organism-based; procedure, shortened: as §1
Bacillus cereus = experiment: Antibacterial activity against Bacillus cereus ATCC 14579 at < 100 ug/mL by agar dilution method; assay type: functional; procedure, shortened: as §1
Bacillus subtilis = experiment: Antibacterial activity against Bacillus subtilis ATCC 23858 at < 100 ug/mL by agar dilution method; assay type: functional, organism-based; procedure, shortened: as §1
Enterobacter cloacae = experiment: Antibacterial activity against Enterobacter cloacae ATCC 35030 at < 100 ug/mL by agar dilution method; assay type: functional, organism-based; procedure, shortened: as §1
Escherichia coli = experiment: Antibacterial activity against Escherichia coli ATCC 11775 at < 100 ug/mL by agar dilution method; assay type: functional, organism-based; procedure, shortened: as §1
[3] = Toxicity in Artemia salina assessed as mortality after 24 hrs; assay type: organism-based; settings: in vivo
Procedure, shortened: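 Artemia salina hatched at pH 9.0 (Na2CO3), 25 °C, strong aeration, continuous light (2000 Lux). Phototropic nauplii were collected about 12 h after hatching, and groups of 10 were exposed per well to various compound concentrations for 24 h. Survivors were counted and % deaths calculated.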

Mus musculus [4] = experiment: Ratio of acetyl salicylic acid ID50 to compound ID50 for inhibition of acetic acid-induced abdominal contraction in ip dosed Swiss mouse; assay type: functional, Abdominal cavity
Mus musculus [5] = experiment: Antinociceptive activity in Swiss mouse assessed as inhibition of formalin-induced paw licking activity at 10 mg/kg, ip administered 30 mins before formalin challenge measured after 5 mins; assay type: functional; settings: route intraperitoneal
Procedure, shortened: (§2)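 Formalin test in mice pretreated i.p. with vehicle or 10 mg/kg test agent 30 min before formalin injection. Animals were acclimatized 5 min in a glass cylinder with an angled mirror. Licking time was recorded for the early phase (0–5 min) and the late phase (15–30 min) after formalin. Values are mean ± S.E.M.; ANOVA with Dunnett's test.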

Mus musculus [6] = experiment: Antinociceptive activity in Swiss mouse assessed as inhibition of formalin-induced paw licking activity at 10 mg/kg, ip administered 30 mins before formalin challenge measured after 15 to 30 mins; assay type: functional; settings: route intraperitoneal; procedure, shortened: as §2
Mus musculus [7] = experiment: Antinociceptive activity in Swiss mouse assessed as inhibition of acetic acid-induced writhing at 10 mg/kg, ip administered 30 mins before acetic acid challenge measured after 20 mins relative to control; assay type: functional; settings: route intraperitoneal
Procedure, shortened: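 Mice were given 10 mg/kg i.p. in Tween 80/0.9% NaCl (Tween ≤5%) 30 min before i.p. 0.6% acetic acid, at 20–22 °C. Abdominal constrictions plus hind-limb stretching were counted cumulatively over 20 min in individual funnels. Groups of six, randomized and blinded. Inhibition was calculated versus vehicle controls (10 ml/kg i.p.); ANOVA with Dunnett's test.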

Mus musculus [8] = experiment: Antinociceptive activity in Swiss mouse assessed as inhibition of acetic acid-induced abdominal contraction at 0.1 to 100 mg/kg, ip administered 30 mins before acetic acid challenge measured after 20 mins relative to control; assay type: functional, Abdominal cavity; settings: dose mg/kg 0.1-100; route intraperitoneal
Procedure, shortened: (§3)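 Writhing dose-response in mice: compounds at 0.1–10 mg/kg and standard drugs at 10–100 mg/kg, i.p. in Tween 80/saline, 30 min before i.p. 0.6% acetic acid. Constrictions and stretches were counted for 20 min at 20–22 °C, with six to eight animals per group. ID50 (dose halving the response versus control) was given as geometric mean with 95% confidence limits.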

Mus musculus [9] = experiment: Antinociceptive activity in ip dosed Swiss mouse assessed as inhibition of acetic acid-induced abdominal contraction administered 30 mins before acetic acid challenge measured after 20 mins; assay type: functional; settings: Abdominal cavity, read-out: ID50 (the source's name); procedure, shortened: as §3
Mus musculus [10] = experiment: Ratio of compound to acetyl salicylic acid activity against formalin-induced paw licking activity in Swiss mouse at 10 mg/kg, ip administered 30 mins before formalin challenge measured after 15 to 30 mins; assay type: functional; settings: route intraperitoneal
Mus musculus [11] = experiment: Ratio of metamizole ID50 to compound ID50 for inhibition of acetic acid-induced abdominal contraction in ip dosed Swiss mouse; assay type: functional, Abdominal cavity
Aspergillus flavus = experiment: Antifungal activity against Aspergillus flavus ATCC 9170 by agar dilution method; assay type: functional, organism-based
Procedure, shortened: (§4)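 Filamentous fungi (hyalohyphomycetes, dermatophytes) were grown on SDA. Spore suspensions were set to 1.0–5.0 × 10^6 spores/mL by hemocytometer count. 1 µL was inoculated onto 1 mL SDA slants holding compound at 10–100 µg/mL (two-fold DMSO dilutions, final DMSO ≤2%), then incubated at 28–30 °C. Drug-free blank and ketoconazole control included; repeated three times; MIC determined.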

Aspergillus niger = experiment: Antifungal activity against Aspergillus niger ATCC 9092 by agar dilution method; assay type: functional, organism-based; procedure, shortened: as §4
Microsporum canis = experiment: Antifungal activity against Microsporum canis C112 by agar dilution method; assay type: functional, organism-based; procedure, shortened: as §4
Candida albicans = experiment: Antifungal activity against Candida albicans ATCC 10231 by agar dilution method; assay type: functional, organism-based
Procedure, shortened: (§5)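 Yeasts were grown on Sabouraud dextrose agar and adjusted to 1.0–5.0 × 10^6 cell/mL (0.5 McFarland). Agar dilution used 1 mL SDA slants holding two-fold DMSO dilutions of compound at 10–100 µg/mL, with final DMSO ≤2%. 1 µL of inoculum was added per slant, then incubated at 35 °C. Drug-free blank and ketoconazole positive control included; triplicate runs; MIC read.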

Pichia kudriavzevii = experiment: Antifungal activity against Candida krusei ATCC 6582 by agar dilution method; assay type: functional, organism-based; procedure, shortened: as §5
Aspergillus fumigatus = experiment: Antifungal activity against Aspergillus fumigatus ATCC 26934 by agar dilution method; assay type: functional; procedure, shortened: as §4
Cryptococcus neoformans = experiment: Antifungal activity against Cryptococcus neoformans ATCC 32264 by agar dilution method; assay type: functional; procedure, shortened: as §5
Nannizzia gypsea = experiment: Antifungal activity against Microsporum gypseum C115 by agar dilution method; assay type: functional; procedure, shortened: as §4
Rhizopus = experiment: Antifungal activity against Rhizopus CL35 by agar dilution method; assay type: functional; procedure, shortened: as §4
[12] = test system: Trichophyton mentagrophytes; experiment: Antifungal activity against Trichophyton mentagrophytes ATCC 9972 by agar dilution method; assay type: functional; procedure, shortened: as §4
Trichophyton rubrum = experiment: Antifungal activity against Trichophyton rubrum C137 by agar dilution method; assay type: functional; procedure, shortened: as §4
Staphylococcus aureus [13] = experiment: Antibacterial activity against Staphylococcus aureus ATCC 6538P by agar dilution method; assay type: functional
Mus musculus [14] = species on record: Mus musculus; experiment: Antinociceptive activity in mouse assessed as inhibition of acetic acid-induced writhing; assay type: functional; settings: read-out: ID50 (the source's name)

| SMILES | Activity (Salmonella typhimurium) | Activity (Proteus mirabilis) | Activity [1] | Activity (Streptococcus agalactiae) | Activity (Pseudomonas aeruginosa) | Activity (Staphylococcus aureus [2]) | Activity (Bacillus cereus) | Activity (Bacillus subtilis) | Activity (Enterobacter cloacae) | Activity (Escherichia coli) | LC50 at 24 h [3] [µg/mL] | Ratio (Mus musculus [4]) | inhibition in vivo at 10 mg/kg (Mus musculus [5]) [%] | inhibition in vivo at 10 mg/kg (Mus musculus [6]) [%] | inhibition in vivo at 10 mg/kg (Mus musculus [7]) [%] | inhibition (INH) (Mus musculus [8]) [%] | ED50 (Mus musculus [9]) [µmol/kg] | Ratio (Mus musculus [11]) | Activity (Aspergillus flavus) | Activity (Aspergillus niger) | also measured |
| --- | --- | --- | --- | --- | --- | --- | --- | --- | --- | --- | --- | --- | --- | --- | --- | --- | --- | --- | --- | --- | --- |
| Cc1c(N2C(=O)C(Cl)=C(Nc3ccc(Cl)cc3)C2=O)c(=O)n(-c2ccccc2)n1C | inactive | inactive | inactive | inactive | inactive | inactive | inactive | inactive | inactive | inactive | > 1000 | 33 | 28.2 | 29.3 | 97.4 | 97.4 | 4.05 | – | – | – | – |
| Cc1c(N2C(=O)C(Cl)=C(Nc3ccc(Cl)c([N+](=O)[O-])c3)C2=O)c(=O)n(-c2ccccc2)n1C | inactive | inactive | inactive | inactive | inactive | inactive | inactive | inactive | inactive | inactive | 94.2 (≈ 193 µM) | 103 | 19.6 | 49 | 98.5 | 98.5 | 1.29 | 126 | – | – | Ratio (Mus musculus [10]): 6 |
| Cc1c(N2C(=O)C(Cl)=C(Nc3ccc(Br)cc3)C2=O)c(=O)n(-c2ccccc2)n1C | inactive | inactive | inactive | inactive | inactive | inactive | inactive | inactive | inactive | inactive | > 1000 | 233 | 11.4 | 22.5 | 97.5 | 97.5 | 0.57 | 284 | Active | Active | Activity (Microsporum canis): Active; Activity (Candida albicans): Active; Activity (Pichia kudriavzevii): Active; MIC (Aspergillus fumigatus): > 100 µg/mL; MIC (Cryptococcus neoformans): > 100 µg/mL; MIC (Nannizzia gypsea): > 100 µg/mL; MIC (Rhizopus): 100 µg/mL (≈ 205 µM); MIC [12]: > 100 µg/mL; MIC (Trichophyton rubrum): > 100 µg/mL |
| CC(=O)Oc1ccccc1C(=O)O [ASPIRIN] | – | – | – | – | – | – | – | – | – | – | – | – | 16 | 45 | 35 | 83 | – | – | – | – | – |
| Cc1c(N2C(=O)C(Cl)=C(Nc3ccc(F)cc3)C2=O)c(=O)n(-c2ccccc2)n1C | inactive | inactive | inactive | inactive | inactive | inactive | inactive | inactive | inactive | inactive | > 1000 | 182 | 28.9 | 4.5 | 93.2 | 96.7 | 0.73 | 222 | Active | Active | Activity (Microsporum canis): Active; Activity (Candida albicans): Active; Activity (Pichia kudriavzevii): Active; MIC (Aspergillus fumigatus): > 100 µg/mL; MIC (Cryptococcus neoformans): > 100 µg/mL; MIC (Nannizzia gypsea): 100 µg/mL (≈ 234 µM); MIC (Rhizopus): > 100 µg/mL; MIC [12]: > 100 µg/mL; MIC (Trichophyton rubrum): > 100 µg/mL |
| Cc1c(N2C(=O)C(Cl)=C(Cl)C2=O)c(=O)n(-c2ccccc2)n1C | inactive | inactive | inactive | inactive | inactive | inactive | inactive | inactive | inactive | inactive | – | – | – | – | 99 | 99 | 10.8 | – | – | – | MIC (Staphylococcus aureus [13]): 250 µg/mL (≈ 710 µM); ED50 (Mus musculus [14]): 10.8 µmol/kg |
